Lung fibro prol: blocks proliferation of human lung fibroblasts; viability, % at 10 µM; 85,000 compounds, 1.1% hits; LL 47 human lung fibroblast viability, ATP luminescence; hits give low values; AID 719;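 active = viability at or below 50% in the single dose screen; inactive = viability above 50%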;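 note: compound exposure lasted 72 h before the ATP readout; 100% = median luminescence of untreated cell-only wells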
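Times – overnight cell rest, 72 h compound treatment at 37 °C · Test system – human lung fibroblast line LL 47, low passage · Amount – 1,150 cells in each well · Controls – cell-only wells, no compound · Doses – 0.1% DMSO in all compound wells · Measured by – CellTiter-Glo luminescence · Buffer or medium – IMEM plus 15% FBS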
HCT116 PTEN-null: suppresses growth of cells with PTEN deletion. viability, % at 10 µM. HCT116 PTEN-null viability, CellTiter-Glo, 60 h; hits give low values. 140,000 compounds, 1.2% hits;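 active = viability at or below a set limit, 4 SD under the median of all tested compounds, cut at about 3.7% in these data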;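 note: PTEN knockout HCT116 line with beta catenin targeted HCT116 as companion control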
HCT116 bCat-KO: beta-catenin-lacking colon tumor cell growth suppression. HCT116 beta-catenin knockout viability, CellTiter-Glo, 60 h; hits give low values. viability, % at 10 µM. 140,000 compounds, 1.5% hits. AID 818;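 active = viability at or under a set limit, the compound median less 4 SD, cut at about 6% in these data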;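 note: 0% = Hyamine 1622 control at 20 µM and 100% = untreated cell control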
H69AR growth 86K: growth inhibitors of human H69AR lung tumor cells; 85,000 compounds, 6% hits; viability, % at 10 µM; AID 598; H69AR lung tumor viability, ATP luminescence, 72 h; hits give low values;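 active = viability at or below 40%; inactive = viability above 40%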;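 note: multidrug resistant small cell line overexpressing MRP-1 efflux transporter; 100% = mean luminescence of untreated control wells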
HUVEC inhibit: blocks proliferation of human endothelial cells; HUVEC proliferation, CellTiter-Glo luminescence, 72 h; hits give low values; viability, % at 10 µM (by protocol); 86,000 compounds, 1.1% hits;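 active = viability at or below 30%; inactive = viability above 30%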;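 note: 100% = median luminescence of DMSO-only cell control wells on each plate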
* = called active by the depositor; · = no result shown. Many of the other results were omitted from the sample, so hits are more common in it than they were.

SMILES	Lung fibro prol	HCT116 PTEN-null	HCT116 bCat-KO	H69AR growth 86K	HUVEC inhibit
Cc1cc[n+](C2=C([O-])c3ccccc3C(=O)/C2=N\S(=O)(=O)c2cccs2)cc1C	·	1.8*	1.6*	·	·
O=C(Oc1cccc2cccnc12)c1cccs1	3.4*	1.9*	4.1*	1.6*	52
Cc1ccc(NC(=O)CN(C)C(=O)c2ccc(C(F)(F)F)cc2)cc1	·	93	99	·	·
Cc1nn(C)cc1C(C(=O)NC1CCCCC1)N(C(=O)Cc1cccs1)c1ccc(Cl)cc1 (stereo not drawn)	·	68	76	·	·
COc1ccc(-c2noc(CCC(=O)NCCCN3CCC(C)CC3)n2)cc1	100	110	99	97	99
CCCc1[nH]n(-c2ccc(F)cc2)c(=O)c1C=Nc1ccc(C)cc1	·	84	104	·	·
O=C1c2ccccc2C(=O)C1c1ccnc2ccccc12	68	12	9	41	50
CCOC(=O)Cc1csc(NC(=O)c2c(O)c3ccccc3n(CC(C)C)c2=O)n1	104	16	19	17*	86
CCCn1nc2cc(C(=O)NCCc3cccs3)ccc2c1OCC	·	108	87	·	·
O=C(N/N=C/c1ccccn1)c1cc(-c2ccncc2)nc2ccccc12	·	32	17	·	·
N#CCCN1CCN(Cc2cc(-c3ccccc3)ccc2O)CC1	98	87	84	81	95
CCN(CC)CCOC(=O)c1ccc(NC(=O)C(C)NC(=O)C23CC4CC(CC(C4)C2)C3)cc1 (stereo not drawn)	·	106	97	·	·
Cc1cccc(C)c1OCC(O)CN1CCC(CN2C(=O)c3cccc4cccc(c34)C2=O)CC1 (stereo not drawn)	·	1.2*	1.1*	·	·
COc1ccccc1NC(=O)c1ccc(NC(=O)COC(=O)CCC2CCCC2)cc1	·	93	94	·	·
O=C(/C=C/c1ccoc1)c1ccccc1O	·	78	78	·	·
CC1=C(CC(=O)c2ccc(Cl)cc2)C(=O)c2ccccc2C1=O	·	1.9*	3.7*	·	·
Cc1ccc(-c2cc(C(F)F)n3ncc(C(=O)Nc4ccc(S(=O)(=O)Nc5ccccc5C)cc4)c3n2)cc1	·	59	64	·	·
O=C(Cn1nnc(-c2ccccc2NC(=O)c2ccco2)n1)Nc1ccccc1	78	74	58	23*	46
CCCCOc1ccc(CN(C)c2ncnc(N)n2)cc1	91	60	55	35*	78
Cn1c(SCC(=O)Nc2cccc(Br)c2)nnc1-c1cc2ccccc2o1	57	2.2*	2.6*	97	92
CN(C)c1ccc(C(=O)n2nnc3ccccc32)cc1	100	104	95	84	80
CCOC(=O)COc1ccc(S(=O)(=O)N2CCc3ccccc3C2)cc1	61	88	87	92	6.2*
COc1ccc(CCN2C(=O)c3[nH]nc(-c4ccccc4O)c3C2c2ccccc2)cc1OC (stereo not drawn)	90	27	24	39*	78
COc1cccc2cc(-c3nnc(SCC(=O)Nc4cc(C(F)(F)F)ccc4Cl)n3N)oc12	88	45	51	7.6*	69
O=[N+]([O-])c1cc(S(=O)(=O)N2CCCC2)ccc1N/N=C1/CCCc2ccccc21	·	84	84	·	·
SMILES	Lung fibro prol	HCT116 PTEN-null	HCT116 bCat-KO	H69AR growth 86K	HUVEC inhibit
CCn1c(=O)c(=O)[nH]c2cc(C(=O)NC3CC3)ccc21	·	102	97	·	·
Cn1cc(CN2CCc3ccccc3C2)c2ccccc21	95	90	88	70	89
COc1ccc(Nc2cc(C)nc3nc(C)nn23)cc1Cl	106	95	76	72	104
Cc1ccccc1NC(=O)C1Cc2ccccc2CN1C(=O)OCc1ccccc1 (stereo not drawn)	·	96	85	·	·
COc1ccc(N2CCN(C(=O)CN(C)S(=O)(=O)c3cnc[nH]3)CC2)cc1	109	86	85	100	97
COc1c(F)c(F)c(C(=O)Nc2ccc(N3CCN(Cc4ccccc4)CC3)cc2)c(F)c1F	91	73	70	52	22*
Cc1ccc(OCc2n[nH]c(=S)n2C2CCCCC2)cc1	100	87	89	37*	94
COc1ccc(NCc2nnc(SCC(=O)Nc3nc(-c4ccccc4)cs3)n2-c2ccccc2)cc1	·	1.8*	1.3*	·	·
Cc1cccc(C)c1NS(=O)(=O)c1ccc(NC(=O)c2ccc(Cl)c([N+](=O)[O-])c2)cc1	·	3.3*	1.9*	·	·
CC1=Nc2ccccc2/C1=C/c1sc(=N)n(-c2nccs2)c1O	52	2.3*	3.9*	2.9*	52
CCN(C(=S)Nc1ccc(Oc2ccccc2)cc1)c1ccccc1	·	93	86	·	·
CCOc1ccc(C2=NNC(c3cccs3)=Nc3ccc(OC)cc32)cc1OCC	83	76	77	38*	71
Cc1cccc(C)c1NC(=O)CNc1ncnc2sc(C)c(C)c12	·	104	91	·	·
Nc1ccc(C(=O)n2c3ccccc3c3ccccc32)cc1	50*	15	13	19*	45
O=[N+]([O-])c1ccc(O)c(/C=N/Nc2nc3ccccc3[nH]2)c1	·	5	4.2*	·	·
O=c1cc(CN2CCN(C/C=C/c3ccccc3)CC2)c2cc(O)ccc2o1	98	31	14	39*	75
COc1ccccc1-c1nnc(NC(=O)c2ccc(S(=O)(=O)N(C)C)cc2)o1	77	56	53	102	75
CCOc1ccc(NC(=NCc2ccc3c(c2)OCO3)SC2CC(=O)N(c3ccccc3)C2=O)cc1 (stereo not drawn)	83	69	70	35*	53
O=c1/c(=C\c2cccn2-c2ccccc2)sc2nc3ccccc3n12	100	102	93	28*	59
COCCOC(=O)c1[nH]c2c(c1C)C(=O)CC(c1ccc(F)cc1)C2 (stereo not drawn)	86	27	28	25*	59
COc1ccc(N=Nc2nc3cc(Br)c(Br)cc3n2C)c(OC)c1	·	64	71	·	·
Cc1cc(C)n(-c2nc3c(c(=O)[nH]c(=O)n3C)n2CCc2ccccc2)n1	92	22	27	24*	77
Cc1c(-c2ccccc2)oc2c(C(=O)N3CCN(c4ccccc4F)CC3)cccc2c1=O	·	68	84	·	·
O=C(CN1CCN(S(=O)(=O)c2ccccc2)CC1)Nc1ccc2c(c1)CCC2	·	96	97	·	·
CCOc1ccc(-c2c[n+]3c(n2-c2ccccc2)CCCCC3)cc1	·	14	15	·	·
SMILES	Lung fibro prol	HCT116 PTEN-null	HCT116 bCat-KO	H69AR growth 86K	HUVEC inhibit
CN1CCc2c(sc3ncn4nc(-c5ccccc5O)nc4c23)C1	53	0.7*	0.8*	44	78
O=C1NC(=S)N(C(=O)c2ccc(F)cc2)/C1=C/c1ccccc1	·	1.7*	12	·	·
COc1ccc(/C=C2\CN(Cc3ccccc3)C/C(=C\c3ccc(OC)cc3OC)C2=O)c(OC)c1	·	2.7*	4.8*	·	·
OCCN1CCN(C(c2cccs2)c2ccc3cccnc3c2O)CC1 (stereo not drawn)	58	10	14	40	57
CCOc1cccc(C(=O)Nc2cccc(-c3nnc(-c4ccccc4)o3)c2)c1	87	34	57	15*	47
C/C(=N/Nc1ccc(C(=O)O)cc1)c1ccc(O)c(O)c1O	·	91	87	·	·
CCOc1cc(-c2cc(-c3ccccc3)nc(N)c2C#N)ccc1O	82	11	10	23*	53
CCOC(=O)N1CCN(C(=O)C2CCCN(S(=O)(=O)c3ccc(C)cc3)C2)CC1 (stereo not drawn)	101	100	99	101	110
